In ChEMBL document CHEMBL2380254, “Optimization of tocotrienols as antiproliferative and antimigratory leads” (Eur J Med Chem, 2013):

Legend:
MCF7 = test: Antiproliferative activity against human MCF7 cells by MTT assay; assay type: functional, cell-based
How it was run: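 Cells plated at 8 × 10^3/well (MDA-MB-231) or 10^4/well (MCF7) in 96-well plates. Compounds fed in media with 5% FBS (MDA-MB-231) or 1% FBS (MCF7). MTT read-out of viable cells.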

MDA-MB-468 [1] = test: Growth inhibition of human MDA-MB-468 cells assessed as cell growth at 10 uM after 48 hrs by sulforhodamine B assay; assay type: functional; settings: MDA-MB-468, 48 h, read-out: Activity
How it was run: (§1)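 Single-dose NCI-60 screen: adherent cells in RPMI 1640 with 5% FBS were exposed to 10 µM for 48 h at 37 °C after a 24 h preincubation. They were fixed in situ with cold TCA (10% final), stained with 0.4% SRB in 1% acetic acid, solubilized in 10 mM Tris base, and read at 515 nm. Percent growth was taken relative to time-zero and control plates.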

UO-31 = test: Growth inhibition of human UO31 cells assessed as cell growth at 10 uM after 48 hrs by sulforhodamine B assay; assay type: functional; settings: UO-31, 48 h, read-out: Activity
How it was run: (§2)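 Single-dose NCI-60 test at 10 µM. Cells were grown in RPMI 1640 with 5% FBS and 2 mM L-glutamine, preincubated 24 h, with T0 plates TCA-fixed. Exposure was 48 h at 37 °C, 5% CO2. Cells were fixed with cold TCA (final 10%, 4 °C, 60 min), stained with SRB and read at 515 nm. Percent growth was taken relative to T0 and untreated control; negative values denote cell kill.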

TK-10 = test: Growth inhibition of human TK10 cells assessed as cell growth at 10 uM after 48 hrs by sulforhodamine B assay; assay type: functional; settings: TK-10, 48 h, read-out: Activity; how it was run: as §2
SN12C = test: Growth inhibition of human SN12C cells assessed as cell growth at 10 uM after 48 hrs by sulforhodamine B assay; assay type: functional; settings: read-out: Activity; how it was run: as §2
UACC-62 = test: Growth inhibition of human UACC62 cells assessed as cell growth at 10 uM after 48 hrs by sulforhodamine B assay; assay type: functional; settings: UACC-62, 48 h, read-out: Activity; how it was run: as §2
SNB-19 [2] = test: Growth inhibition of human SNB19 cells assessed as cell growth at 10 uM after 48 hrs by sulforhodamine B assay; assay type: functional; settings: SNB-19, 48 h, read-out: Activity; how it was run: as §2
HT-29 = test: Growth inhibition of human HT-29 cells assessed as cell growth at 10 uM after 48 hrs by sulforhodamine B assay; assay type: functional; settings: HT-29, 48 h, read-out: Activity
How it was run: (§3)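 NCI-60 single-dose screen at 10 µM: cells in RPMI 1640 with 5% FBS, preincubated 24 h, then exposed 48 h at 37 °C. TCA fixation (16% final for suspension cells), SRB staining, absorbance 515 nm. Percent growth relative to time-zero and untreated control plates; negative values indicate cell kill.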

HCT-116 = test: Growth inhibition of human HCT116 cells assessed as cell growth at 10 uM after 48 hrs by sulforhodamine B assay; assay type: functional; settings: HCT-116, 48 h, read-out: Activity; how it was run: as §3
COLO 205 = test: Growth inhibition of human COLO205 cells assessed as cell growth at 10 uM after 48 hrs by sulforhodamine B assay; assay type: functional; settings: COLO 205, 48 h, read-out: Activity; how it was run: as §3
NCI-H522 = test: Growth inhibition of human NCI-H522 cells assessed as cell growth at 10 uM after 48 hrs by sulforhodamine B assay; assay type: functional; settings: NCI-H522, 48 h, read-out: Activity; how it was run: as §1
A549 = test: Growth inhibition of human A549/ATCC cells assessed as cell growth at 10 uM after 48 hrs by sulforhodamine B assay; assay type: functional; settings: A549, 48 h, read-out: Activity; how it was run: as §3
RPMI-8226 = test: Growth inhibition of human RPMI8226 cells assessed as cell growth at 10 uM after 48 hrs by sulforhodamine B assay; assay type: functional; settings: RPMI-8226, 48 h, read-out: Activity
How it was run: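 Single 10 µM dose applied to suspension cells in RPMI 1640 with 5% FBS and 2 mM L-glutamine for 48 h at 37 °C. Settled cells were fixed with 80% TCA (16% final), stained with SRB, and read at 515 nm. Percent growth was calculated against time-zero and untreated control optical densities.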

HL-60(TB) = test: Growth inhibition of human HL-60(TB) cells assessed as cell growth at 10 uM after 48 hrs by sulforhodamine B assay; assay type: functional; settings: HL-60, 48 h, read-out: Activity
How it was run: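 NCI-60 single-dose screen run at 10 µM on HL-60(TB) suspension cells in RPMI 1640 with 5% FBS and 2 mM L-glutamine. Cells were preincubated for 24 h, with a time-zero plate fixed then. Exposure lasted 48 h at 37 °C. Settled cells were fixed with TCA (16% final), stained with SRB and read at 515 nm. Percent growth is relative to control and T0.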

SK-OV-3 = test: Growth inhibition of human SKOV3 cells assessed as cell growth at 10 uM after 48 hrs by sulforhodamine B assay; assay type: functional; settings: SK-OV-3, 48 h, read-out: Activity; how it was run: as §2
MDA-MB-468 [3] = test: Growth inhibition of human MDA-MB-468 cells after 48 hrs by sulforhodamine B assay; assay type: functional; settings: MDA-MB-468, 48 h
How it was run: (§4)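 NCI-60 panel cells grown in RPMI 1640 with 5% FBS and 2 mM L-glutamine, seeded at 5000–40,000 cells/well and preincubated 24 h. Five 10-fold dilutions (0.001–100 µM) from DMSO stocks were added for 48 h at 37 °C. Adherent cells were fixed with cold TCA (10% final) for 60 min at 4 °C, stained with 0.4% SRB, and read at 515 nm. GI50 was set where 100×(T−T0)/(C−T0)=50.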

786-0 = test: Growth inhibition of human 786-0 cells after 48 hrs by sulforhodamine B assay; assay type: functional; settings: 786-0, 48 h
How it was run: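 NCI-60 screen: cells in RPMI 1640 with 5% FBS and 2 mM glutamine, 5000–40,000 cells/well, preincubated 24 h. Five concentrations (10-fold dilutions; 100 to 0.001 µM) applied for 48 h at 37 °C. TCA fixation, SRB stain, absorbance at 515 nm. Time-zero plates included; GI50 where 100×(T−T0)/(C−T0)=50.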

SK-MEL-2 = test: Growth inhibition of human SK-MEL-2 cells after 48 hrs by sulforhodamine B assay; assay type: functional; settings: SK-MEL-2, 48 h; how it was run: as §4
SNB-19 [4] = test: Growth inhibition of human SNB19 cells after 48 hrs by sulforhodamine B assay; assay type: functional; settings: SNB-19, 48 h
How it was run: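 NCI-60 five-dose screen. Cells were grown in RPMI 1640 with 5% FBS and 2 mM L-glutamine, plated at 5000–40,000 cells/well and incubated 24 h before dosing, with T0 plates TCA-fixed. DMSO stocks were diluted to doses of […] and exposed 48 h at 37 °C, 5% CO2. Cells were fixed with cold TCA (final 10%, 60 min, 4 °C), stained with 0.4% SRB in 1% acetic acid for 10 min, solubilized in 10 mM trizma base and read at 515 nm. GI50 is where 100×(T−T0)/(C−T0)=50.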

NCI-H23 = test: Growth inhibition of human NCI-H23 cells after 48 hrs by sulforhodamine B assay; assay type: functional; settings: NCI-H23, 48 h; how it was run: as §4

SMILES | IC50 (MCF7) [µM] | growth at 10 µM (MDA-MB-468 [1]) [%] | growth at 10 µM (UO-31) [%] | growth at 10 µM (TK-10) [%] | growth at 10 µM (SN12C) [%] | growth at 10 µM (UACC-62) [%] | growth at 10 µM (SNB-19 [2]) [%] | growth at 10 µM (HT-29) [%] | growth at 10 µM (HCT-116) [%] | growth at 10 µM (COLO 205) [%] | growth at 10 µM (NCI-H522) [%] | growth at 10 µM (A549) [%] | growth at 10 µM (RPMI-8226) [%] | growth at 10 µM (HL-60(TB)) [%] | growth at 10 µM (SK-OV-3) [%] | GI50 (MDA-MB-468 [3]) [µM] | GI50 (786-0) [µM] | GI50 (SK-MEL-2) [µM] | GI50 (SNB-19 [4]) [µM] | GI50 (NCI-H23) [µM]
CC(C)=CCC/C(C)=C/CC/C(C)=C/CC[C@]1(C)CCc2c3c(c(C)c(C)c2O1)OCN(CCCCCCCCCCCCO)C3 | > 20 | 106 | 77.7 | 108 | 97.4 | 89.5 | 104 | 84.4 | 102 | 97.5 | 69.5 | 86.5 | 87 | 95 |  |  |  |  |  | 
CC(C)=CCC/C(C)=C/CC/C(C)=C/CC[C@]1(C)CCc2c(CNCCc3ccc(O)cc3)c(O)c(C)c(C)c2O1 |  | 104 | 70.8 | 113 | 95.1 | 106 | 99.8 | 95.5 | 61.4 | 106 | 105 | 94.2 |  | 84 | 102 |  |  |  |  | 
CC(C)=CCC/C(C)=C/CC/C(C)=C/CC[C@]1(C)CCc2c3c(c(C)c(C)c2O1)OCN(CCc1ccc(O)cc1)C3 | 10.6 | 88.8 | 71.9 | 106 | 85.4 | 104 | 94.1 | 84.5 | 37.7 | 52.1 | 90 | 92.8 |  | 72.3 | 105 |  |  |  |  | 
COc1ccc(CCNCc2c(O)c(C)c(C)c3c2CC[C@@](C)(CC/C=C(\C)CC/C=C(\C)CCC=C(C)C)O3)cc1OC |  | 59.1 | 69.5 | 106 | 74 | 98.3 | 89.6 | 45.8 | 47.1 | 5.95 | 96.2 | 91.8 |  | 77.7 | 105 |  |  |  |  | 
CC(C)=CCC/C(C)=C/CC/C(C)=C/CC[C@]1(C)CCc2c3c(cc(C)c2O1)OCN(CCCCCCCCCCCCO)C3 | > 20 | 77.4 | 51.7 | 58.4 | 71.8 | 67.2 | 92.7 | 49.5 | 51.6 | 71.2 | 36.7 | 47.6 | 15.8 | 27.6 |  |  |  |  |  | 
CC(C)=CCC/C(C)=C/CC/C(C)=C/CC[C@]1(C)CCc2c3c(cc(C)c2O1)OCN(CCc1ccc(O)cc1)C3 | 18.2 | -44.6 | 52.1 | 100 | 65.6 |  | 92.1 | 18.6 | -58.2 | -69.9 | -50.5 | 76.6 |  | 31.2 | 69.1 | 1.55 | 6.61 | 7.02 | 5.89 | 6.82
CC(C)=CCC/C(C)=C/CC/C(C)=C/CC[C@]1(C)CCc2c3c(cc(C)c2O1)OCN(CCCCCCCCCCO)C3 | 4.6 | 83.8 | 61.9 | 101 | 92.7 | 109 | 98.9 | 48.3 | 65.6 | 79.3 | 86 | 59.9 | 63.2 | 62.7 |  |  |  |  |  | 
CC(C)=CCC/C(C)=C/CC/C(C)=C/CC[C@]1(C)CCc2cc(O)c(C)c(C)c2O1 [GAMMA-TOCOTRIENOL] | 7.1 | 108 | 64.1 | 122 | 96 | 108 | 114 | 96.1 | 109 | 94.4 | 68.8 | 105 | 78 | 86.5 |  |  |  |  |  | 
CC(C)=CCC/C(C)=C/CC/C(C)=C/CC[C@]1(C)CCc2c3c(c(C)c(C)c2O1)OCN(CCCCCCCCCCO)C3 | 19.4 | 91.9 | 71.7 | 99.4 | 99.4 | 103 | 95.7 | 90 | 78.4 | 100 |  | 74.9 | 78.8 | 88 |  |  |  |  |  | 
COc1ccc(CCN2COc3c(C)c(C)c4c(c3C2)CC[C@@](C)(CC/C=C(\C)CC/C=C(\C)CCC=C(C)C)O4)cc1OC | > 20 | 95.1 | 76.2 | 105 | 87.3 | 96.5 | 104 | 91.7 | 91.9 | 86.7 | 98.6 | 98.9 | 64.6 | 79.4 | 95.3 |  |  |  |  | 
